Active and inactive are the calls of the source. The calls are words filed in the database; no cut-off is given here.
Tests used:
[1] = biological target: T1, AMP-activated protein kinase, AMPK (Homo sapiens) (UniProt P54646+O43741+P54619+Q9UGJ0+Q9Y478+Q13131+Q9UGI9); test: Activation of AMPK in human HepG2 cells assessed as induction of glucose consumption at 0.1 uM treated over 24 hrs by glucose oxidase method relative to control; format: cell-based
How it was run: (§1)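 HepG2 cells kept in DMEM (25 mM D-glucose) with 10% serum at 37 °C, 5% CO2. At 80-90% confluence the medium was switched to serum-free RPMI-1640 with 11.1 mM glucose and 0.2% BSA. Compounds in DMSO (0.5% v/v vehicle control) were given for 24 h. Medium glucose was read by glucose oxidase; consumption = cell-free blank wells minus cell wells. Student's t test against control.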

[2] = biological target: T1, AMP-activated protein kinase, AMPK (Homo sapiens); test: Activation of AMPK in human HepG2 cells assessed as induction of glucose consumption at 1 uM treated over 24 hrs by glucose oxidase method relative to control; format: cell-based; how it was run: as §1
[3] = biological target: T1, AMP-activated protein kinase, AMPK (Homo sapiens); test: Activation of AMPK in human HepG2 cells assessed as induction of glucose consumption at 10 uM treated over 24 hrs by glucose oxidase method relative to control; format: cell-based; how it was run: as §1
HepG2 [4] = test: Induction of AMPKalpha phosphorylation at Thr172 residue in human HepG2 cells at 10 uM by Western blot analysis; format: cell-based
How it was run: (§2)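 HepG2 cells were treated at 10 μM and lysed in pH 7.5 Tris buffer containing NaF, β-glycerophosphate, EDTA/EGTA, Triton X-100 and protease inhibitors, then cleared at 10,000 × g for 30 min at 4 °C. Equal lysate volumes were run on 8% SDS-PAGE and transferred to PVDF. Blots were probed for p-AMPKα (Thr172) and p-ACC (Ser79) with HRP secondary antibodies.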

HepG2 [5] = test: Activation of AMPKalpha in human HepG2 cells assessed as ACC phosphorylation at Ser79 residue at 10 uM by Western blot analysis; format: cell-based; how it was run: as §2
[6] = biological target: T1, AMP-activated protein kinase, AMPK (Homo sapiens); test: Activation of AMPK in human HepG2 cells assessed as induction of glucose consumption treated over 24 hrs by glucose oxidase method; format: cell-based; how it was run: as §1
Mus musculus [7] = test: Hypoglycemic activity in db/db mouse assessed as decrease in blood glucose level at 30 mg/kg, po administered as single dose measured at 3 hrs post last dose (reference value: 0.0 +/- 4.1%); format: functional; design: scale not given: the % may be the effect or the level left
Mus musculus [8] = test: Hypoglycemic activity in db/db mouse assessed as decrease in blood glucose level at 30 mg/kg, po treated for 1 week measured at 3 hrs post last dose (reference value: 0.0 +/- 8.6%); format: functional; design: scale not given: the % may be the effect or the level left
Mus musculus [9] = test: Hypoglycemic activity in db/db mouse assessed as decrease in blood glucose level at 30 mg/kg, po treated for 2 week measured at 3 hrs post last dose (reference value: 0.0 +/- 4.0%); format: functional; design: scale not given: the % may be the effect or the level left
Mus musculus [10] = test: Hypoglycemic activity in db/db mouse assessed as decrease in blood glucose level at 30 mg/kg, po treated for 3 week measured at 3 hrs post last dose (reference value: 0.0 +/- 6.8%); format: functional; design: scale not given: the % may be the effect or the level left
Mus musculus [11] = test: Toxicity in db/db mouse assessed as increase in body weight at 30 mg/kg, po treated for 1 to 3 weeks measured at 3 hrs post last dose relative to control; format: organism-based; settings: in vivo
Mus musculus [12] = test: Hypolipemic activity in db/db mouse assessed as plasma fasting triglyceride level at 30 mg/kg, po treated for 3 consecutive weeks (reference value: 0.70 to 0.97 mM); format: functional
Mus musculus [13] = test: Hypolipemic activity in db/db mouse assessed as total plasma cholesterol level at 30 mg/kg, po treated for 3 consecutive weeks (reference value: 6.05 to 6.98 mM); format: functional
Rattus norvegicus [14] = test: Volume of distribution in Sprague-Dawley rat at 20 mg/kg, ig by LC/MS/MS analysis; format: ADME, organism-based; settings: in vivo, po
How it was run: (§3)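 SD rats, three male and three female. Given iv at 5 mg/kg and intragastric at 20 mg/kg; the oral dose went by gavage in 20% 1,2-propanediol/80% water. Heparinized blood was sampled over 32 h post dose. Plasma was extracted with EtOAc and measured by LC/MS/MS. Non-compartmental analysis gave the PK parameters (n = 6).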

[15] = AUC (0 to t) in Sprague-Dawley rat at 5 mg/kg, iv by LC/MS/MS analysis; format: ADME, organism-based; settings: in vivo; how it was run: as §3
[16] = AUC (0 to t) in Sprague-Dawley rat at 20 mg/kg, ig by LC/MS/MS analysis; format: ADME, organism-based; settings: in vivo, po; how it was run: as §3
[17] = AUC (0 to infinity) in Sprague-Dawley rat at 5 mg/kg, iv by LC/MS/MS analysis; format: ADME, organism-based; design: dose 5 mg/kg, route intravenous, time infinity; settings: in vivo; how it was run: as §3
[18] = AUC (0 to infinity) in Sprague-Dawley rat at 20 mg/kg, ig by LC/MS/MS analysis; format: ADME, organism-based; design: dose 20 mg/kg, route intragastric, time infinity; settings: in vivo, po; how it was run: as §3
Rattus norvegicus [19] = test: Clearance in Sprague-Dawley rat at 5 mg/kg, iv by LC/MS/MS analysis; format: ADME, organism-based; settings: in vivo; how it was run: as §3
Rattus norvegicus [20] = test: Clearance in Sprague-Dawley rat at 20 mg/kg, ig by LC/MS/MS analysis; format: ADME, organism-based; settings: in vivo, po; how it was run: as §3
Rattus norvegicus [21] = test: Volume of distribution in Sprague-Dawley rat at 5 mg/kg, iv by LC/MS/MS analysis; format: ADME, organism-based; settings: in vivo; how it was run: as §3
[22] = Cmax in Sprague-Dawley rat at 20 mg/kg, ig by LC/MS/MS analysis; format: ADME, organism-based; design: dose 20 mg/kg, route intragastric; settings: in vivo, po; how it was run: as §3
[23] = Tmax in Sprague-Dawley rat at 20 mg/kg, ig by LC/MS/MS analysis; format: ADME, organism-based; settings: in vivo, po; how it was run: as §3
Rattus norvegicus [24] = test: Half life in Sprague-Dawley rat at 5 mg/kg, iv by LC/MS/MS analysis; format: ADME, organism-based; settings: in vivo; how it was run: as §3
Rattus norvegicus [25] = test: Half life in Sprague-Dawley rat at 20 mg/kg, ig by LC/MS/MS analysis; format: ADME, organism-based; settings: in vivo, po; how it was run: as §3
[26] = Bioavailability in Sprague-Dawley rat at 20 mg/kg, ig by LC/MS/MS analysis; format: ADME, organism-based; settings: in vivo, po; how it was run: as §3
Mus musculus [27] = test: Potency index, ratio of test compound to GY3 hypoglycemic activity in db/db mouse assessed as decrease in blood glucose level at 30 mg/kg, po treated for 3 week measured at 3 hrs post last dose; format: functional

**Q.** Which Activity [1] does the source give for `O=C(O)C1CCc2[nH]c3ccc(OCc4ccccc4)cc3c2C1` (configuration not stated) here?
**A.** 29%

**Q.** What about the Activity [2] of the same compound?
**A.** 37.2%

**Q.** What about the Activity [3] of the same compound?
**A.** 48.4 to 52.3%

**Q.** What about the Activity (HepG2 [4]) of the same compound?
**A.** Active

**Q.** What about the Activity (HepG2 [5]) of the same compound?
**A.** Active

**Q.** And the Activity [6]?
**A.** Dose-dependent effect

**Q.** For `O=C(O)c1ccccc1-c1ccc(Cn2c3c(c4cc(OCc5ccccc5)ccc42)CC(C(=O)O)CC3)cc1` (configuration not stated), which Activity [3] is on record?
**A.** 27.5%

**Q.** With `O=C(O)C1CCc2c(c3cc(OCc4ccccc4)ccc3n2Cc2ccc(Cl)cc2)C1` (configuration not stated) as the compound, how does the Activity [3] read?
**A.** 32.7%

**Q.** For `O=C(O)C1CCc2c(c3cc4c(cc3n2C(=O)c2ccc(Cl)cc2)OCO4)C1` (configuration not stated), which Activity [3] is on record?
**A.** 55.1%

**Q.** Which Activity (Mus musculus [7]) does the source give for `Cc1c(CC(=O)O)c2cc(OCc3ccccc3)ccc2n1C(=O)c1ccc(Cl)cc1` here?
**A.** 32.9%

**Q.** And the Activity (Mus musculus [8])?
**A.** 25.7%

**Q.** And the Activity (Mus musculus [9])?
**A.** 30.3%

**Q.** And the Activity (Mus musculus [10])?
**A.** 13.5%

**Q.** And the Activity (Mus musculus [11])?
**A.** 8.5%

**Q.** What about the Activity (Mus musculus [12]) of the same compound?
**A.** 0.79 mM

**Q.** And the Activity (Mus musculus [13])?
**A.** 7.78 mM

**Q.** Which results are given for `CCc1ccc(CCOc2ccc(CC3SC(=O)NC3=O)cc2)nc1` (configuration not stated) [PIOGLITAZONE]?
**A.** Activity (Mus musculus [7]): 21.9%; Activity (Mus musculus [8]): 37.1%; Activity (Mus musculus [9]): 34.5%; Activity (Mus musculus [10]): 37.4%; Activity (Mus musculus [11]): 16.3%; Activity (Mus musculus [12]): 0.51 mM; Activity (Mus musculus [13]): 7.89 mM

**Q.** For `O=C(O)C1CCc2c(c3cc(OCc4ccccc4)ccc3n2C(=O)c2ccc(Cl)cc2)C1` (stereo in doubt; 7a) [listing 1 of 2 here], which Activity [1] is on record?
**A.** 15.5%

**Q.** And the Activity [2]?
**A.** 30.2%

**Q.** What about the Activity [3] of the same compound?
**A.** 72.9 to 82.5%

**Q.** What about the Activity (HepG2 [4]) of the same compound?
**A.** Active

**Q.** And the Activity (HepG2 [5])?
**A.** Active

**Q.** What about the Activity [6] of the same compound?
**A.** Dose-dependent effect

**Q.** Which Activity [1] does the source give for `O=C(O)C1CCc2c(c3cc(OCc4ccc(F)cc4)ccc3n2C(=O)c2ccc(Cl)cc2)C1` (configuration not stated) here?
**A.** 0.11%

**Q.** And the Activity [2]?
**A.** 20.1%

**Q.** What about the Activity [3] of the same compound?
**A.** 53.4 to 68.8%

**Q.** And the Activity [6]?
**A.** Dose-dependent effect

**Q.** For `O=C(O)C1CCc2c(c3cc(OCc4ccccc4)ccc3n2Cc2ccccc2)C1` (configuration not stated), which Activity [3] is on record?
**A.** 30.4%

**Q.** Which Activity (Mus musculus [7]) does the source give for `O=C(O)C1CCc2c(c3cc(OCc4ccccc4)ccc3n2C(=O)c2ccc(Cl)cc2)C1` (stereo in doubt; 7a) [listing 2 of 2 here] here?
**A.** 30.6%

**Q.** What about the Activity (Mus musculus [8]) of the same compound?
**A.** 29.3%

**Q.** And the Activity (Mus musculus [9])?
**A.** 19.6%

**Q.** What about the Activity (Mus musculus [10]) of the same compound?
**A.** 28%

**Q.** What about the Activity (Mus musculus [11]) of the same compound?
**A.** 10.4%

**Q.** What about the Activity (Mus musculus [12]) of the same compound?
**A.** 0.54 mM

**Q.** What about the Activity (Mus musculus [13]) of the same compound?
**A.** 6.93 mM

**Q.** What about the Vd (Rattus norvegicus [14]) of the same compound?
**A.** 9.98 L/kg

**Q.** What about the AUC(0-t) [15] of the same compound?
**A.** 39600 ng·h/mL

**Q.** And the AUC(0-t) [16]?
**A.** 32000 ng·h/mL

**Q.** What about the AUC(0-inf) [17] of the same compound?
**A.** 71000 ng·h/mL

**Q.** What about the AUC(0-inf) [18] of the same compound?
**A.** 48300 ng·h/mL

**Q.** What about the CL (Rattus norvegicus [19]) of the same compound?
**A.** 1.2 mL/min/kg

**Q.** And the CL (Rattus norvegicus [20])?
**A.** 7.5 mL/min/kg

**Q.** And the Vd (Rattus norvegicus [21])?
**A.** 2.7 L/kg

**Q.** And the Cmax [22]?
**A.** 2320 ng/mL

**Q.** What about the Tmax [23] of the same compound?
**A.** 7.83 h

**Q.** And the t1/2 (Rattus norvegicus [24])?
**A.** 7.2 h

**Q.** And the t1/2 (Rattus norvegicus [25])?
**A.** 6.46 h

**Q.** And the bioavailability [26]?
**A.** 20.2%

**Q.** And the Ratio (Mus musculus [27])?
**A.** 2

**Q.** For `O=C(O)C1CCc2c(c3cc(OCc4ccccc4)ccc3n2Cc2ccc(F)cc2)C1` (configuration not stated), which Activity [3] is on record?
**A.** 34.3%

**Q.** Which Activity [1] does the source give for `O=C(O)C1CCc2c(c3cc(OCc4ccccc4)ccc3n2C(=O)c2ccc(Cl)cc2)C1` (stereo in doubt; (+)-7a) here?
**A.** 1.79%

**Q.** What about the Activity [2] of the same compound?
**A.** 27.3%

**Q.** What about the Activity [3] of the same compound?
**A.** 55.3 to 60.6%

**Q.** And the Activity (HepG2 [4])?
**A.** Active

**Q.** What about the Activity (HepG2 [5]) of the same compound?
**A.** Active

**Q.** And the Activity [6]?
**A.** Dose-dependent effect

From ChEMBL document CHEMBL4196071, “Discovery of tetrahydrocarbazoles with potent hypoglycemic and hypolipemic activities” (Eur J Med Chem, 2018)
